Reference: ChEMBL document CHEMBL4229392, “An Efficient Buchwald-Hartwig/Reductive Cyclization for the Scaffold Diversification of Halogenated Phenazines: Potent Antibacterial Targeting, Biofilm Eradication, and Prodrug Exploration” (J Med Chem, 2018)
Converted amounts (≈) assume the structure as drawn.

Experiments:
[1] = Half life in human serum by LC-MS analysis; format: ADME, cell-free
Method in brief: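 Human serum pre-warmed to 37 °C, spiked with prodrug from 10 mM DMSO stock plus internal standard, vortexed, then held 1 to 60 min. At each time point, acetonitrile with 0.5% formic acid was added to precipitate proteins. Released active HP was quantified as its ratio to internal standard against standard curves.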

Enterococcus faecium [2] = experiment: Antibacterial activity against vancomycin-resistant Enterococcus faecium ATCC 700221 after 16 to 18 hrs by broth microdilution method; format: functional
Method in brief: (§1)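 CLSI broth microdilution in Lysogeny Broth, eleven two-fold dilutions spanning 0.10–100 µM; ~10^5 cells per well from log-phase culture; DMSO vehicle (top 1% v/v). MIC = lowest concentration preventing growth after 16–18 h at 37 °C, supported by OD600; three independent experiments.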

Staphylococcus aureus [3] = experiment: Antibacterial activity against methicillin-resistant Staphylococcus aureus BAA-1707 after 16 to 18 hrs by broth microdilution method; format: functional; method in brief: as §1
HeLa = experiment: Cytotoxicity against human HeLa cells after 24 hrs by LDH release assy; format: cell-based
Method in brief: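 HeLa cells in DMEM with 10% FBS at 37 °C, 5% CO2, dosed at 70-80% confluence with compound diluted in medium at 25, 50 and 100 µM for 24 h. Supernatant mixed with LDH reaction mixture, 30 min at room temperature, stopped, A490 read. Triton X-100 (2% v/v) as maximal-release control, medium only as no-death control, DMSO as vehicle. Three independent experiments.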

[4] = system: Staphylococcus epidermidis; experiment: Antibacterial activity against methicillin-resistant Staphylococcus epidermidis ATCC 35984 after 16 to 18 hrs by broth microdilution method; format: functional
[5] = Hemolytic activity in human RBC at 200 uM after 1 hr relative to control; format: ADME, cell-based, Erythrocyte; settings: red blood cells (erythrocytes), read-out: Activity
Method in brief: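 Human RBCs drawn fresh into EDTA were washed three times in Tris-buffered saline (0.01 M Tris, 0.155 M NaCl, pH 7.2). 2% hRBC suspension was added to compound from DMSO stock, final 200 µM, for 1 h at 37 °C, then centrifuged and supernatant OD405 read. Scaled between DMSO (0%) and Triton X (100%). Three independent experiments.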

Staphylococcus aureus [6] = experiment: Antibacterial activity against methicillin-resistant Staphylococcus aureus 2 after 16 to 18 hrs by broth microdilution method; format: functional; method in brief: as §1
Staphylococcus aureus [7] = experiment: Induction of biofilm eradication of methicillin-resistant Staphylococcus aureus BAA-1707 after 24 hrs by calgary biofilm device method; format: functional
Method in brief: (§2)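 Calgary device: biofilms established 24 h at 37 °C from mid-log culture diluted 1,000-fold in TSBG (0.5% glucose), washed, exposed 24 h to 2-fold serial dilutions, then peg lid moved to fresh TSBG for 24 h recovery. MBEC = lowest concentration giving no turbidity; at least three independent experiments.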

Staphylococcus aureus [8] = experiment: Bactericidal activity against methicillin-resistant Staphylococcus aureus BAA-1707 planktonic cells after 24 hrs by calgary biofilm device method; format: organism-based
Method in brief: (§3)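 Biofilms grown 24 h at 37 °C on Calgary device pegs from mid-log culture diluted 1,000-fold in TSB + 0.5% glucose; washed pegs challenged 24 h at 37 °C with 2-fold serial dilutions. Challenge medium subcultured into fresh TSBG overnight; MBC = concentration without visible turbidity; at least three independent experiments.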

Staphylococcus aureus [9] = experiment: Induction of biofilm eradication of methicillin-resistant Staphylococcus aureus 2 after 24 hrs by calgary biofilm device method; format: functional; method in brief: as §2
[10] = system: Staphylococcus epidermidis; experiment: Induction of biofilm eradication of methicillin-resistant Staphylococcus epidermidis ATCC 35984 after 24 hrs by calgary biofilm device method; format: functional; method in brief: as §2
[11] = system: Staphylococcus epidermidis; experiment: Bactericidal activity against methicillin-resistant Staphylococcus epidermidis ATCC 35984 planktonic cells after 24 hrs by calgary biofilm device method; format: organism-based; method in brief: as §3
[12] = system: Mycobacterium tuberculosis; experiment: Antibacterial activity against Mycobacterium tuberculosis H37Ra ATCC 25177 after 7 days; format: functional; settings: H37Ra ATCC 25177, 168 h
Method in brief: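 M. tuberculosis H37Ra grown two weeks in Middlebrook 7H9, diluted to OD600 0.01; two-fold serial dilutions 0.024–50 µM (streptomycin positive control, 0.16–340 µM); final DMSO 0.5%. Incubated 7 days at 37 °C; MIC = lowest concentration with no growth, OD600 recorded; three independent experiments.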

Staphylococcus aureus [13] = experiment: Bactericidal activity against methicillin-resistant Staphylococcus aureus 2 planktonic cells after 24 hrs by calgary biofilm device method; format: organism-based; method in brief: as §3
Enterococcus faecium [14] = experiment: Induction of biofilm eradication of vancomycin-resistant Enterococcus faecium ATCC 700221 after 24 hrs by calgary biofilm device method; format: functional; method in brief: as §2
Enterococcus faecium [15] = experiment: Bactericidal activity against vancomycin-resistant Enterococcus faecium ATCC 700221 planktonic cells after 24 hrs by calgary biofilm device method; format: organism-based; method in brief: as §3

Row | SMILES | half-life [1] [min] | MIC (Enterococcus faecium [2]) [µM] | MIC (Staphylococcus aureus [3]) [µM] | IC50 (HeLa) [µM] | MIC [4] [µM] | hemolysis at 1 h, 200 µM [5] [%] | MIC (Staphylococcus aureus [6]) [µM] | MBEC (Staphylococcus aureus [7]) [µM] | MBC (Staphylococcus aureus [8]) [µM] | MBEC (Staphylococcus aureus [9]) [µM] | MBEC [10] [µM] | MBC [11] [µM] | MIC [12] [µM] | MBC (Staphylococcus aureus [13]) [µM] | MBEC (Enterococcus faecium [14]) [µM] | MBC (Enterococcus faecium [15]) [µM]
1 | O=C(OCCOCCOCCOCCO)OCOc1c(Br)cc(Br)c2nc3ccccc3nc12 | 7.3 | > 100 | > 100 | > 100 | > 100 | 2.7 |  |  |  |  |  |  |  |  |  | 
2 | OC[C@H]1O[C@@H](Oc2c(Br)cc(Br)c3nc4ccccc4nc23)[C@H](O)[C@@H](O)[C@@H]1O | > 260 | > 100 | > 100 |  | > 100 | ≤ 1 |  |  |  |  |  |  |  |  |  | 
3 | CC(=O)NC[C@H]1CN(c2ccc(N3CCOCC3)c(F)c2)C(=O)O1 [LINEZOLID] |  |  | 12.5 (≈ 4.22 µg/mL) |  |  | ≤ 1 | 3.13 (≈ 1.06 µg/mL) | >2000 | 31.3 (≈ 10.6 µg/mL) | >2000 |  |  |  |  |  | 
4 | CCN(CC)c1ccc2nc3c(O)c(Br)cc(Br)c3nc2c1Br |  | 0.3 (≈ 0.151 µg/mL) | 0.15 (≈ 0.0756 µg/mL) | > 100 | 0.1 (≈ 0.0504 µg/mL) | ≤ 1 | 0.3 (≈ 0.151 µg/mL) | 4.69 | 9.38 (≈ 4.73 µg/mL) |  | 6.25 | 9.38 (≈ 4.73 µg/mL) |  |  |  | 
5 | COCCOCCOCCOCCOC(=O)Oc1c(Br)cc(Br)c2nc3cc(Cl)ccc3nc12 | < 1 | 0.1 (≈ 0.0623 µg/mL) |  | > 100 | 0.038 (≈ 0.0237 µg/mL) | 1.1 |  |  | 6.25 (≈ 3.89 µg/mL) |  | 18.8 | 9.38 (≈ 5.84 µg/mL) |  |  |  | 
6 | Oc1ccc(Br)c2nc3cc(Cl)ccc3nc12 |  | 25 (≈ 7.74 µg/mL) |  | > 100 | 18.8 (≈ 5.82 µg/mL) |  |  |  |  |  |  |  | 6.25 (≈ 1.93 µg/mL) |  |  | 
7 | O=C(OCCSSCCOC(=O)c1ccccc1)OCOc1c(Br)cc(Br)c2nc3ccccc3nc12 |  | > 100 | > 100 | > 100 | > 100 | 1.3 |  |  |  |  |  |  |  |  |  | 
8 | C[C@H]1c2cccc(O)c2C(=O)C2=C(O)[C@]3(O)C(=O)C(C(N)=O)=C(O)[C@@H](N(C)C)[C@@H]3[C@@H](O)[C@@H]21.O [DOXYCYCLINE] |  |  |  |  |  |  |  |  |  | 46.9 |  |  |  | 2 |  | 
9 | CCCc1cn(Cc2ccc3nc4c(OC(C)=O)c(Br)cc(Br)c4nc3c2)nn1 |  | > 100 | 100 (≈ 51.9 µg/mL) |  |  |  |  |  |  |  |  |  |  |  |  | 
10 | CS(=O)(=O)N1CCN(C(=O)Oc2c(Br)cc(Br)c3nc4ccccc4nc23)C1=O | < 1 | 3.13 (≈ 1.7 µg/mL) |  | > 100 | 1.56 (≈ 0.849 µg/mL) | ≤ 1 |  | 75 | 37.5 (≈ 20.4 µg/mL) |  | 37.5 | 18.8 (≈ 10.2 µg/mL) |  |  | 9.38 | 9.38 (≈ 5.1 µg/mL)
11 | c1ccc(CN(CCN(Cc2ccccn2)Cc2ccccn2)Cc2ccccn2)nc1 |  |  | 50 (≈ 21.2 µg/mL) |  |  | ≤ 1 |  | >2000 | 250 (≈ 106 µg/mL) |  |  |  |  |  | >2000 | 188 (≈ 79.8 µg/mL)
12 | Cc1cc(C)c2nc3c(Br)ccc(O)c3nc2c1 |  | 9.38 (≈ 2.84 µg/mL) | 4.69 (≈ 1.42 µg/mL) | > 100 |  |  |  |  |  |  |  |  | 50 (≈ 15.2 µg/mL) |  |  | 
13 | CCCc1ccc2nc3c(O)c(Br)cc(Br)c3nc2c1 |  | 3.13 (≈ 1.24 µg/mL) | 0.1 (≈ 0.0396 µg/mL) | > 50 | 0.15 (≈ 0.0594 µg/mL) | 2.1 |  | 75 |  |  |  | 25 (≈ 9.9 µg/mL) |  |  |  | 25 (≈ 9.9 µg/mL)
14 | CC(=O)N[C@@H](CS)C(=O)O [ACETYLCYSTEINE] |  |  |  |  |  |  |  |  |  | >2000 | >2000 | > 2000 |  | > 2000 | >2000 | > 2000
